The values that follow come from ChEMBL document CHEMBL1122081, “2-(Aminomethyl)phenols, a new class of saluretic agents. 4. Effects of oxygen and/or nitrogen substitution” (J Med Chem, 1982).

Each structure is given as a SMILES string.

Common to all, as to conditions: in vivo
The subject of data set [1] is Canis familiaris. Description: Saluretic property was estimated by the excretion of Na+ in dog administered intravenously; microequiv of Na+/min at 5 mg/kg iv stat, 100-249. The class given is ADME, organism-based, Canis lupus familiaris. Details: dose 5 mg/kg, route intravenous. The method in brief:
(§1)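 Dogs of 15-20 kg were given a single stat intravenous dose of 5 mg/kg and Na+ excretion was measured in microequiv/min. The score is the average of two dogs, or three where designated.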

The subject of data set [2] is Rattus norvegicus. Description: Saluretic property was estimated by the excretion of Na+ in rat administered orally; microequiv of Na+ at 50 mg/kg […]. The class given is ADME, organism-based. Details: dose 50 mg/kg. Summed up:
(§2)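 Rats dosed orally; urinary Na+ excretion (microequiv) scored per dose level. Each score is the geometric mean of three animals per cage, with three cages per dose.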

For data set [3], the system named is Rattus norvegicus. In words: Saluretic property was estimated by the excretion of Na+ in rat administered orally; microequiv of Na+ at 81 mg/kg […]. The format is ADME, organism-based. Details: dose 81 mg/kg. Summed up:
as §2

Data set [4] deals with Rattus norvegicus. Description: Saluretic property was estimated by the excretion of Na+ in rat administered orally; microequiv of Na+ at 16.5 mg/kg […]. Details: dose 16.5 mg/kg. The format is ADME, organism-based. Summed up: as §2
Data set [5] concerns Rattus norvegicus. Description: Saluretic property was estimated by the excretion of Na+ in rat administered orally; microequiv of Na+ at 5 mg/kg […]. The format is ADME, organism-based. Details: dose 5 mg/kg. Summed up: as §2
The test system of data set [6] is Rattus norvegicus. Description: Saluretic property (excretion of Na+ in rat after PO dosing). The format is ADME, organism-based. The method in brief:
as §2

The species entered for data set [7] is Rattus norvegicus. Description: Saluretic property (excretion of Na+ in rat). The class given is ADME, organism-based. Summed up: as §2
For data set [8], the system named is Canis familiaris. In words: Saluretic property was estimated by the excretion of Na+ in dog administered intravenously; microequiv of Na+/min at 5 mg/kg iv stat, 400-599. The format is ADME, organism-based, Canis lupus familiaris. Details: dose 5 mg/kg, route intravenous. The method in brief: as §1
The subject of data set [9] is Canis familiaris. In words: Saluretic property was estimated by the excretion of Na+ in dog administered intravenously; microequiv of Na+/min at 5 mg/kg iv stat, […]. Also on record: dose 5 mg/kg, route intravenous. The class given is ADME, organism-based, Canis lupus familiaris. Summed up: as §1
Data set [10] relates to Rattus norvegicus. Description: Saluretic property was estimated by the excretion of Na+ in rat administered orally; microequiv of Na+ at 1 mg/kg […]. Details: dose 1 mg/kg. The class given is ADME, organism-based. The method in brief: as §2
The subject of data set [11] is Canis familiaris. In words: Saluretic property was estimated by the excretion of Na+ in dog administered intravenously; microequiv of Na+/min at 5 mg/kg iv stat, 800-899. Details: dose 5 mg/kg, route intravenous. The format is ADME, organism-based, Canis lupus familiaris. Summed up: as §1

With `CCOC(=O)COc1c(I)cc(C(C)(C)C)cc1CN.Cl`, the Saluretic potency is reported as 100 u equiv min-1 in the data set with Canis familiaris [1], less than 0.2 u equiv in the data set with Rattus norvegicus [2] and less than 0.3 u equiv in the data set on Rattus norvegicus [3].

As for `CCNS(=O)(=O)Oc1c(I)cc(C(C)(C)C)cc1CN.Cl`, the Saluretic potency is reported as 1.4 u equiv with Rattus norvegicus [4]; 0.5 u equiv in the data set with Rattus norvegicus [5]; 2.4 u equiv with Rattus norvegicus [6]; 2.9 u equiv in the data set filed under Rattus norvegicus [7]; 400 u equiv min-1 in the data set with Canis familiaris [8].

As to `CNCc1cc(C(C)(C)C)cc(I)c1O`, the Saluretic potency with Canis familiaris [9] is reported as 250 u equiv min-1; in the data set on Rattus norvegicus [10], 0.7 u equiv; in the data set on Rattus norvegicus [4] it was 3.3 u equiv; in the data set on Rattus norvegicus [5] it was 2.6 u equiv; in the data set with Rattus norvegicus [6] it was 3.6 u equiv.

For the compound `Cl.NCc1c(O)c(Cl)cc(Cl)c1Cl`, the Saluretic potency with Canis familiaris [11] was 800 u equiv min-1; in the data set with Rattus norvegicus [4], 1.4 u equiv; with Rattus norvegicus [5] it was 0.5 u equiv; in the data set with Rattus norvegicus [6] it was 2.4 u equiv; in the data set listed under Rattus norvegicus [7], 2.9 u equiv.
